Reference: ChEMBL document CHEMBL3797161, “Design, Synthesis, and Immunological Evaluation of Benzyloxyalkyl-Substituted 1,2,3-Triazolyl α-GalCer Analogues” (ACS Med Chem Lett, 2016)
Activity calls are given as the source filed them. The calls are words filed in the database; no cut-off is given here.

Legend:
Mus musculus [1] = organism: Mus musculus; assay: Binding affinity to CD1D in Balb/c mouse splenocytes assessed as increase in IL-4 production at 10 to 1000 ng/ml after 48 hrs by sandwich ELISA; assay type: cell-based
Procedure, shortened: (§1)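 Splenocytes isolated from BALB/c mice were cultured in vitro with glycolipid (dissolved in DMSO) at 10, 100 or 1000 ng/mL for 48 h. IL-2, IL-4 and IFN-γ in the culture were measured by ELISA.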

T-cell = assay: Binding affinity to CD1D in Balb/c mouse splenocytes assessed as T cell stimulation by measuring increase in cytokine expression after 48 hrs by sandwich ELISA; assay type: cell-based; procedure, shortened: as §1
Mus musculus [2] = organism: Mus musculus; assay: Binding affinity to CD1D in Balb/c mouse splenocytes assessed as increase in IL-2 production at 10 to 1000 ng/ml after 48 hrs by sandwich ELISA; assay type: cell-based; procedure, shortened: as §1
[3] = Cytotoxicity against Balb/c mouse splenocytes assessed as reduction in cell proliferation up to 1000 ng/ml after 48 hrs by MTT assay; assay type: cell-based; conditions: splenocyte
Procedure, shortened: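 Splenocytes from BALB/c mice were exposed to glycolipid at up to 1000 ng/mL for 48 h. Proliferation was read by MTT relative to untreated cells.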

Mus musculus [4] = assay: Stimulation of IFN-gamma production in Balb/c mouse at 1 ug, iv after 2 to 48 hrs by sandwich ELISA; assay type: functional, organism-based
Procedure, shortened: (§2)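 BALB/c mice received glycolipid intravenously, 1 μg per animal. IFN-γ and IL-4 expression was then measured in vivo.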

Mus musculus [5] = assay: Stimulation of IL-4 production in Balb/c mouse at 1 ug, iv after 2 to 48 hrs by sandwich ELISA; assay type: functional, organism-based; procedure, shortened: as §2
[6] = Solubility of compound in DMSO at 10 to 1000 ng/ml; assay type: physicochemical
Mus musculus [7] = organism: Mus musculus; assay: Binding affinity to CD1D in Balb/c mouse splenocytes assessed as increase in IFN-gamma production at 1000 ng/ml at 24 hrs by sandwich ELISA; assay type: cell-based
Procedure, shortened: (§3)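 For cytokine kinetics, BALB/c mouse splenocytes were treated in vitro with glycolipid at 1000 ng/mL. Culture supernatants were sampled at 2, 12 and 24 h, and IL-4 and IFN-γ were quantified.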

Mus musculus [8] = organism: Mus musculus; assay: Binding affinity to CD1D in Balb/c mouse splenocytes assessed as increase in IL-4 production at 1000 ng/ml at 2 hrs by sandwich ELISA; assay type: cell-based; procedure, shortened: as §3
Mus musculus [9] = organism: Mus musculus; assay: Binding affinity to CD1D in Balb/c mouse splenocytes assessed as increase in IFN-gamma production at 1000 ng/ml up to 12 hrs by sandwich ELISA; assay type: cell-based; procedure, shortened: as §3
Mus musculus [10] = organism: Mus musculus; assay: Binding affinity to CD1D in Balb/c mouse splenocytes assessed as increase in IL-4 production at 1000 ng/ml up to 24 hrs by sandwich ELISA; assay type: cell-based; procedure, shortened: as §3
Mus musculus [11] = organism: Mus musculus; assay: Binding affinity to CD1D in Balb/c mouse splenocytes assessed as increase in IFN-gamma production at 10 to 1000 ng/ml after 48 hrs by sandwich ELISA; assay type: cell-based; procedure, shortened: as §1
[12] = biological target: T1, Antigen-presenting glycoprotein CD1d (Homo sapiens) (UniProt P15813); assay: Binding affinity to CD1D (unknown origin) assessed as increase in IL-2 production at 100 ng/ml preincubated for 16 hrs followed by Valpha-14 Vbeta-8.2 DN3A4-1.2(1.2) iNKT hybridoma cells addition to compound-CD1D mixture measured after 16 hrs by sandwich ELISA
T1 sequence (whole entry): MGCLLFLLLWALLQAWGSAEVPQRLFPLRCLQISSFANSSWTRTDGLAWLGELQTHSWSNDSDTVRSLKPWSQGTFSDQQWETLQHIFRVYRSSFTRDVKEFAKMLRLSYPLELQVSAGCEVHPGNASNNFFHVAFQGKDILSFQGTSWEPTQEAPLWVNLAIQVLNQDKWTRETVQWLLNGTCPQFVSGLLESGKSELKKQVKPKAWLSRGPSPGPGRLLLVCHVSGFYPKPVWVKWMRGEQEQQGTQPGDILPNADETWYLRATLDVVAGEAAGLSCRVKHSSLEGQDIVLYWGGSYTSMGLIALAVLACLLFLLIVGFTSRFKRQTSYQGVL
Procedure, shortened: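 Glycolipid incubated with CD1d protein for 16 h, then exposed to Vα14 Vβ8.2 DN3A4–1.2 (1.2) iNKT hybridoma cells; IL-2 secreted into the medium quantified.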

Mus musculus [13] = organism: Mus musculus; assay: Binding affinity to CD1D in Balb/c mouse splenocytes assessed as increase in IFN-gamma production at 1000 ng/ml after 48 hrs by sandwich ELISA; assay type: cell-based

Row | SMILES | Activity (Mus musculus [1]) | Activity (Mus musculus [2]) | solubility [6] | Activity (Mus musculus [7]) | Activity (Mus musculus [8]) | Activity (Mus musculus [9]) | Activity (Mus musculus [10]) | Activity (Mus musculus [11]) | Activity [12] | Activity (Mus musculus [13]) | Activity (T-cell) | Activity [3] | Activity (Mus musculus [4]) | Activity (Mus musculus [5])
1 | CCCCCCCCCCCCCC[C@@H](O)[C@@H](O)[C@H](CO[C@H]1O[C@H](CO)[C@H](O)[C@H](O)[C@H]1O)n1cc(COCCCCOCc2ccccc2)nn1 | – | Active | soluble | – | – | – | – | – | – | – | Dose-dependent effect | Non-toxic | – | –
2 | CCCCCCCCCCCCCC[C@@H](O)[C@@H](O)[C@H](CO[C@H]1O[C@H](CO)[C@H](O)[C@H](O)[C@H]1O)n1cc(COCCCCCCOCc2ccccc2)nn1 | – | Active | soluble | – | – | – | – | – | – | Active | Dose-dependent effect | Non-toxic | – | –
3 | CCCCCCCCCCCCCC[C@@H](O)[C@@H](O)[C@H](CO[C@H]1O[C@H](CO)[C@H](O)[C@H](O)[C@H]1O)n1cc(COCCCCCCCCCCCCOCCCCOCc2ccccc2)nn1 | Active | Active | soluble | Active | Active | inactive | inactive | Active | Active | – | Dose-dependent effect | Non-toxic | inactive | inactive
4 | CCCCCCCCCCCCCCCCCCCCCCCCCC(=O)N[C@@H](CO[C@H]1O[C@H](CO)[C@H](O)[C@H](O)[C@H]1O)[C@H](O)[C@H](O)CCCCCCCCCCCCCC [RGI-7000] | Active | Active | – | Active | Active | Active | Active | Active | Active | – | – | Non-toxic | Active | Active
5 | CCCCCCCCCCCCCC[C@@H](O)[C@@H](O)[C@H](CO[C@H]1O[C@H](CO)[C@H](O)[C@H](O)[C@H]1O)n1cc(COCCCCCCCCCCCCOCCOCc2ccccc2)nn1 | – | Active | soluble | – | – | – | – | – | – | Active | Dose-dependent effect | Non-toxic | – | –

Second part, led by results:

Row | Activity (Mus musculus [1]) | Activity (Mus musculus [2]) | solubility [6] | Activity (Mus musculus [7]) | Activity (Mus musculus [8]) | Activity (Mus musculus [9]) | Activity (Mus musculus [10]) | Activity (Mus musculus [11]) | Activity [12] | Activity (Mus musculus [13]) | SMILES | Activity (T-cell) | Activity [3] | Activity (Mus musculus [4]) | Activity (Mus musculus [5])
6 | Active | Active | soluble | Active | Active | inactive | inactive | Active | Active | – | CCCCCCCCCCCCCC[C@@H](O)[C@@H](O)[C@H](CO[C@H]1O[C@H](CO)[C@H](O)[C@H](O)[C@H]1O)n1cc(COCCCCCCCCCCCCOCCCCCCOCc2ccccc2)nn1 | Dose-dependent effect | Non-toxic | inactive | inactive
7 | – | inactive | soluble | – | – | – | – | – | – | – | CCCCCCCCCCCCCC[C@@H](O)[C@@H](O)[C@H](CO[C@H]1O[C@H](CO)[C@H](O)[C@H](O)[C@H]1O)n1cc(COCCOCc2ccccc2)nn1 | Dose-dependent effect | Non-toxic | – | –
8 | – | Active | soluble | – | – | – | – | – | – | – | CCCCCCCCCCCCCC[C@@H](O)[C@@H](O)[C@H](CO[C@H]1O[C@H](CO)[C@H](O)[C@H](O)[C@H]1O)n1cc(COCCCCCCCCCCCCOCc2ccccc2)nn1 | Dose-dependent effect | Non-toxic | – | –
9 | – | Active | soluble | – | – | – | – | – | – | – | CCCCCCCCCCCCCC[C@@H](O)[C@@H](O)[C@H](CO[C@H]1O[C@H](CO)[C@H](O)[C@H](O)[C@H]1O)n1cc(COCCCCCCCCCCOCc2ccccc2)nn1 | Dose-dependent effect | Non-toxic | – | –
10 | – | Active | soluble | – | – | – | – | – | – | – | CCCCCCCCCCCCCC[C@@H](O)[C@@H](O)[C@H](CO[C@H]1O[C@H](CO)[C@H](O)[C@H](O)[C@H]1O)n1cc(COCCCCCCCCOCc2ccccc2)nn1 | Dose-dependent effect | Non-toxic | Active | Active
